Publication PMC9064241 (RSC Advances, 2019)
Blank lines part the entries; values can stand above or below the molecule they belong to.

Experiments:
[1] = system: HT29 cells; assay: DMR agonist assay in HT29 cells; format: cell-based, Human; conditions: for EC50: Homo sapiens, HT-29, read-out: HT29 cell, EC50, NPs-derived FFA4 agonists, DMR, HT29 cells
[2] = target: T1, human FFA4 (Homo sapiens, UniProt Q5NUL3); assay: FLIPR calcium flux assay in CHO-FFA4 cells; format: cell-based; conditions: acetylshikonin 100 μM, TUG891 15 μM
T1 sequence (Q5NUL3 1-361): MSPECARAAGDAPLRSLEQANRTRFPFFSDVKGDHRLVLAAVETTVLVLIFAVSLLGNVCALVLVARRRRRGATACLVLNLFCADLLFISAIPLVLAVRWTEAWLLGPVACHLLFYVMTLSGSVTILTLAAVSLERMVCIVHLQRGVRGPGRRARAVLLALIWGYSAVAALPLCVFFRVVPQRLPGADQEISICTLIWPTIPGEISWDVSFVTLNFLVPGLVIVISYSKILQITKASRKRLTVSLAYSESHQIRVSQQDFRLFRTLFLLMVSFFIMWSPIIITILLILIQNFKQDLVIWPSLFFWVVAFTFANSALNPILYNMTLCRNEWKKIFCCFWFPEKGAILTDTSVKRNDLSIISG

[3] = target: T1, human FFA4; assay: DMR agonist assay in CHO-FFA4 cells; format: cell-based; conditions: for EC50: CHO-FFA4 cell, EC50, NPs-derived FFA4 agonists, DMR, CHO-FFA4 cells; for Selectivity between FFA4 and FFA1: comparison of DMR activity in CHO-FFA4 and CHO-FFA1 cells; for DMR response relative to the TUG891-induced response: screening of 140 natural compounds in CHO-FFA4 cells, of the TUG891-induced response (∼80 pm); for DMR response in CHO-FFA4 cells: 100 μM ALA, 12.5 μM GW9508, 10 μM TAK875 (Fig. 2A)
[4] = target: T2, human FFA1 (Homo sapiens, UniProt O14842); assay: DMR agonist assay in CHO-FFA1 cells; format: cell-based; conditions: for EC50: CHO-FFA1 cell, EC50, NPs-derived FFA4 agonists
[5] = target: T2, human FFA1; assay: DMR desensitization assay in CHO-FFA1 cells; format: cell-based; conditions: CHO-FFA1 cell Desensitization IC50, IC50 to desensitize the DMR of 1 μM GW9508 in CHO-FFA1 cells
[6] = system: CHO-K1 cells; assay: DMR agonist assay in parental CHO-K1 cells; format: cell-based, Chinese hamster
How it was run: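 Parental CHO-K1 cells were grown in Ham's F12K with 10% FBS, then seeded on biosensor microplates overnight to a confluent monolayer. Cells were washed twice and held 1–2 h in HBSS, 10 mM HEPES, pH 7.2, 0.1% BSA. After a 2 min baseline, the test compound, diluted in the same buffer, was added. Label-free DMR was recorded for 1 h.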

[7] = system: HT29 cells; assay: DMR desensitization assay in HT29 cells; format: cell-based; conditions: Homo sapiens, HT-29, read-out: HT 29 cell Desensitization IC50
[8] = target: T1, human FFA4; assay: DMR desensitization assay in CHO-FFA4 cells; format: cell-based
[9] = system: FFA4; conditions: read-out: EC50 as natural FFA4 agonist; literature retrieval; cited from earlier work

T2 sequence (O14842 whole entry): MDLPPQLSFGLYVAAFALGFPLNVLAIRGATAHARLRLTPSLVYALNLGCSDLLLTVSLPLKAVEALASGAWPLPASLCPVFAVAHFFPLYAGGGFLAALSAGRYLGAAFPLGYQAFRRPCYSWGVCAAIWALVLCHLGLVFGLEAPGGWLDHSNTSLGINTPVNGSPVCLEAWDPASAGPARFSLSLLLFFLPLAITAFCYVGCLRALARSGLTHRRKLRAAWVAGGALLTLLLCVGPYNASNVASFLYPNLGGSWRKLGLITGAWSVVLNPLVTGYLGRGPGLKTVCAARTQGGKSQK

Compound: Cc1ccc(-c2ccc(F)cc2COc2ccc(CCC(=O)O)cc2)cc1 [TUG891]
DMR response in parental CHO-K1 cells [6]: neither GSK137647A (Fig. 2F) nor TUG891 (data not shown) produced detectable DMR events
IC50 [7]: 0.48 ± 0.12 µM

Compound: CC(C)=CCC/C(C)=C/CC/C(C)=C/Cc1c(O)cc(C)c(C(=O)O)c1O [grifolic acid]
EC50 [9]: > 30 µM

Compound: CCCCCCCCCCCCCC[C@@H](O)[C@@H](O)[C@@H](N)CO [phytosphingosine]
EC50 [9]: 33.4 µM

More lines, main results first:

EC50 [1]: 2.82 ± 0.39 µM
Ca2+ response in CHO-FFA4 cells [2]: produced a Ca^2+ response
EC50 [3]: 10.2 ± 2.95 µM
Selectivity between FFA4 and FFA1 [3]: non-selective
DMR response relative to the TUG891-induced response [3]: greater than 30%
EC50 [4]: 6.17 ± 2.81 µM
Compound: CC(=O)O[C@H](CC=C(C)C)C1=CC(=O)c2c(O)ccc(O)c2C1=O [Acetylshikonin, acetylshikonin]

EC50 [1]: ~39 µM
EC50 [3]: 38.2 ± 5.02 µM
Selectivity between FFA4 and FFA1 [3]: selectivity on FFA4
DMR response relative to the TUG891-induced response [3]: greater than 30%
EC50 [4]: > 100 µM
Compound: Cc1cc(O)c2c(c1)C(=O)c1cc(O)cc(O)c1C2=O [Emodin, emodin]

DMR response in CHO-FFA4 cells [3]: minor response
Agonist efficacy in CHO-FFA1 cells compared with ALA [4]: partial agonism
Compound: O=C(O)CCc1ccc(NCc2cccc(Oc3ccccc3)c2)cc1 [GW9508]
IC50 [5]: 0.14 ± 0.01 µM
DMR response in parental CHO-K1 cells [6]: negligible DMR response
IC50 [7]: 12 ± 2.12 µM

DMR response in CHO-FFA4 cells [3]: did not induce any response
Compound: Cc1cc(OCCCS(C)(=O)=O)cc(C)c1-c1cccc(COc2ccc3c(c2)OC[C@H]3CC(=O)O)c1 [TAK875]
DMR response in HT29 cells ([1]; TAK875 at 10 μM, MEDICA16): did not induce an observable signal
DMR response in parental CHO-K1 cells [6]: negligible DMR response
IC50 [8]: > 20 µM
IC50 [7]: > 20 µM
